Test results: ChEMBL document CHEMBL3994675, “Carbamylmethyl Mercaptoacetate Thioether: A Novel Scaffold for the Development of L1 Metallo-β-lactamase Inhibitors” (ACS Med Chem Lett, 2017)

How the values were obtained:
[1] = Inhibition of L1 (unknown origin) expressed in Escherichia coli BL21(DE3) using cefazolin as substrate preincubated for 30 mins followed by substrate addition by UV-Visible spectrophotometric method
Summary of the method: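 L1 IC50 measured in 30 mM Tris, pH 8.5, with cefazolin as substrate and inhibitor at 0.1–20 μM. Run in triplicate; mean ± SD reported.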

[2] = Inhibition of L1 (unknown origin) expressed in Escherichia coli BL21(DE3) at 100 uM using cefazolin as substrate preincubated for 3 to 60 mins followed by substrate addition by UV-Visible spectrophotometric method relative to control; conditions: TDE = time-dependent effect
Summary of the method: (§1)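 Purified enzyme preincubated with 100 μM inhibitor in its enzyme-specific buffer, then substrate added: 50 μM cefazolin for IMP-1 and L1, 40 μM imipenem for ImiS. Hydrolysis followed by UV-vis spectrophotometry. Preincubation times of 3–60 min were tested. % inhibition = activity without inhibitor (100%) minus residual activity.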

[3] = Inhibition of IMP1 (unknown origin) expressed in Escherichia coli BL21(DE3) at 100 uM using cefazolin as substrate preincubated for 3 to 60 mins followed by substrate addition by UV-Visible spectrophotometric method; conditions: TDE = time-dependent effect; summary of the method: as §1
[4] = Inhibition of IMP1 (unknown origin) expressed in Escherichia coli BL21(DE3) at 100 uM using cefazolin as substrate preincubated for 30 mins followed by substrate addition by UV-Visible spectrophotometric method relative to control; summary of the method: as §1
Escherichia coli [5] = test: Growth inhibition of Escherichia coli DH10B at 1024 ug/ml after 12 hrs macrodilution broth method; design: species or system K-12 substr. DH10B
Summary of the method: (§2)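 Cefazolin MIC determined for E. coli DH10B carrying pBC SK(+)-L1 and for E. coli not expressing L1, with and without compound.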

[6] = Inhibition of L1 (unknown origin) expressed in Escherichia coli BL21(DE3) at 100 uM using cefazolin as substrate preincubated for 30 mins followed by substrate addition by UV-Visible spectrophotometric method relative to control; summary of the method: as §1
Escherichia coli [7] = test: Growth inhibition of Escherichia coli DH10B harboring pBC SK(+)-L1 at 1024 ug/ml after 12 hrs macrodilution broth method; design: species or system K-12 substr. DH10B; summary of the method: as §2
[8] = Inhibition of ImiS (unknown origin) expressed in Escherichia coli BL21(DE3) at 100 uM using imipenem as substrate preincubated for 30 mins followed by substrate addition by UV-Visible spectrophotometric method relative to control; summary of the method: as §1
[9] = Inhibition of L1 (unknown origin) expressed in Escherichia coli DH10B harboring pBC SK(+)-L1 assessed as potentiation of cefazolin-induced antibacterial activity by measuring cefazolin MIC at 1024 ug/ml after 12 hrs macrodilution broth method
Summary of the method: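 Cefazolin MICs were read for E. coli DH10B carrying pBC SK(+)-L1 across a series of inhibitor concentrations. Cefazolin alone (no inhibitor) on the same strain served as the reference MIC. E. coli not expressing L1 was tested alongside as the susceptible comparator.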

[10] = Inhibition of ImiS (unknown origin) expressed in Escherichia coli BL21(DE3) at 100 uM using imipenem as substrate preincubated for 3 to 60 mins followed by substrate addition by UV-Visible spectrophotometric method relative to control; conditions: TDE = time-dependent effect; summary of the method: as §1
L929 = test: Cytotoxicity against mouse L929 cells assessed as reduction in cell viability up to 400 uM after 48 hrs by CCK assay; type: cell-based; conditions: l929, 48 h
Summary of the method: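 L-929 mouse fibroblasts exposed to compound at 12.5, 25, 50, 100, 200 and 400 μM working concentrations; cell viability measured.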

SMILES | IC50 [1] | inhibition [2] | inhibition [3] | inhibition [4] | growth inhibition (GI) (Escherichia coli [5]) | inhibition [6] | growth inhibition (GI) (Escherichia coli [7]) | inhibition [8] | MIC [9] | inhibition [10] | Activity (L929)
O=C([O-])CSCC(=O)Nc1ccc(Cl)cc1.[K+] | 20 µM | Tde | Tde | 48% | Non-Toxic | 73% | Non-Toxic | 25% | 16 µg/mL | Tde | 
O=C([O-])CSCC(=O)Nc1ccc(C(=O)O)cc1.[K+] | 7.5 µM | Tde | Tde | 71% | Non-Toxic | 75% | Non-Toxic | 87% | 16 µg/mL | Tde | 
O=C([O-])CSCC(=O)Nc1ccccc1.[K+] | 0.98 µM | Tde | Tde | 43% | Non-Toxic | 92% | Non-Toxic | 18% | 16 µg/mL | Tde | Non-Toxic
CC(C)CNC(=O)CSCC(=O)[O-].[K+] | 3.81 µM | Tde | Tde | 59% | Non-Toxic | 78% | Non-Toxic | 23% | 16 µg/mL | Tde | 
CCCCNC(=O)CSCC(=O)[O-].[K+] | 1.23 µM | Tde | Tde | 55% | Non-Toxic | 89% | Non-Toxic | 20% | 16 µg/mL | Tde | 
O=C([O-])CSCC(=O)Nc1ccccc1[N+](=O)[O-].[K+] | 4.21 µM | Tde | Tde | 44% | Non-Toxic | 77% | Non-Toxic | 21% | 16 µg/mL | Tde | Non-Toxic
CC(C)(C)NC(=O)CSCC(=O)[O-].[K+] | 0.75 µM | Tde | Tde | 69% | Non-Toxic | 91% | Non-Toxic | 21% | 16 µg/mL | Tde | Non-Toxic
O=C([O-])CSCC(=O)Nc1ccccc1O.[K+] | 0.58 µM | Tde | Tde | 40% | Non-Toxic | 95% | Non-Toxic | 74% | 8 µg/mL | Tde | 
O=C([O-])CSCC(=O)NCc1ccccc1.[K+] | 0.46 µM | Tde | Tde | 51% | Non-Toxic | 97% | Non-Toxic | 21% | 16 µg/mL | Tde | 
Cc1ccccc1NC(=O)CSCC(=O)[O-].[K+] | 0.46 µM | Tde | Tde | 50% | Non-Toxic | 95% | Non-Toxic | 24% | 16 µg/mL | Tde | 
